Experimental data from ChEMBL document CHEMBL1155110, “Ribose-modified purine nucleosides as ribonucleotide reductase inhibitors. Synthesis, antitumor activity, and molecular modeling of N6-substituted 3'-C-methyladenosine derivatives” (J Med Chem, 2008).

Tests used:
Caco-2 = assay: Antitumor activity against human CaCo2 cells after 48 hrs by MTS assay; assay type: functional; conditions: Caco-2, 48 h
In short: (§1)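 Cells grown in RPMI 1640 (K562) or MEM with Earle's salts (HT-29, CaCo-2, MCF-7) plus 10% FBS, 37 °C, 5% CO2; adherent lines trypsinized to single-cell suspension. Log-phase cells plated at about 5000 cells/mL, acclimatized 24 h, then exposed to serial dilutions in triplicate, up to 250 µM, for 48 h. MTS/PMS added 3 h; absorbance 490 nm; GI50 from growth inhibition.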

HT-29 = assay: Antitumor activity against human HT29 cells after 48 hrs by MTS assay; assay type: functional; conditions: HT-29, 48 h; in short: as §1
K562 [1] = assay: Antitumor activity against human K562 cells after 48 hrs by MTS assay; assay type: functional; conditions: K562, 48 h; in short: as §1
MCF7 = assay: Antitumor activity against human MCF7 cells after 48 hrs by MTS assay; assay type: functional; conditions: MCF7, 48 h; in short: as §1
Adenosine receptor A3 = target: T1, Adenosine receptor A3 (Homo sapiens, UniProt P0DMS8); assay: Inhibition of human adenosine A3 receptor
T1 sequence (P0DMS8 whole entry): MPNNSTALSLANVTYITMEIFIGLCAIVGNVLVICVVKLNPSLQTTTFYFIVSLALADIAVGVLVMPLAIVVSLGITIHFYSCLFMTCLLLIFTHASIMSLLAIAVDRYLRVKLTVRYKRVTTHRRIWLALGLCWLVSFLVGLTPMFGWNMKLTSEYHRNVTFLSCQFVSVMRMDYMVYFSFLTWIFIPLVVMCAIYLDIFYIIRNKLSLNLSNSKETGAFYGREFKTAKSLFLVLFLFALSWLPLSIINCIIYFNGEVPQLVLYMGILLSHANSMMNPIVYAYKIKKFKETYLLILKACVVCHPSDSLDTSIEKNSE

HL-60 [2] = assay: Decrease in intracellular dATP pool in human HL60 cells at 5 uM after 24 hrs relative to control; assay type: functional; design: scale not given: the % may be the effect or the level left
In short: (§2)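 HL-60 cells in log phase (0.5 × 10^6 per ml) incubated 24 h with drug at 2.5, 5 or 10 µM. dNTPs extracted from 5 × 10^7 cells by trichloroacetic acid lysis, Freon/tri-n-octylamine neutralization, periodate oxidation with methylamine (37 °C, 30 min). Quantified by SAX HPLC in ammonium phosphate pH 3.4 with 2% acetonitrile, UV 280/260 nm; expressed versus untreated control.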

HL-60 [3] = assay: Decrease in intracellular dATP pool in human HL60 cells at 10 uM after 24 hrs relative to control; assay type: functional; design: scale not given: the % may be the effect or the level left; in short: as §2
HL-60 [4] = assay: Decrease in intracellular dATP pool in human HL60 cells at 2.5 uM after 24 hrs relative to control; assay type: functional; design: scale not given: the % may be the effect or the level left; in short: as §2
HL-60 [5] = assay: Decrease in intracellular dATP pool in human HL60 cells at 40 nM relative to control; design: scale not given: the % may be the effect or the level left
HL-60 [6] = assay: Decrease in intracellular dCTP pool in human HL60 cells at 40 nM relative to control; assay type: functional; design: scale not given: the % may be the effect or the level left
K562 [7] = assay: Growth inhibition of 1 uM 1,4-dihydro-2-methyl-6-phenyl-4-(phenylethyl)-3,5-pyridine-dicarboxylic acid 3-ethyl-5-[(3-nitrophenyl) methyl] ester pretreated human K562 cells after 72 hrs by MTS assay; assay type: functional
K562 [8] = assay: Growth inhibition of 1 uM 1,4-dihydro-2-methyl-6-phenyl-4-(phenylethyl)-3,5-pyridine-dicarboxylic acid 3-ethyl-5-[(3-nitrophenyl) methyl] ester pretreated human K562 cells after 48 hrs by MTS assay; assay type: functional
K562 [9] = assay: Growth inhibition of 0.1 uM 1,4-dihydro-2-methyl-6-phenyl-4-(phenylethyl)-3,5-pyridine-dicarboxylic acid 3-ethyl-5-[(3-nitrophenyl) methyl] ester pretreated human K562 cells after 48 hrs by MTS assay; assay type: functional
K562 [10] = assay: Growth inhibition of 0.1 uM 1,4-dihydro-2-methyl-6-phenyl-4-(phenylethyl)-3,5-pyridine-dicarboxylic acid 3-ethyl-5-[(3-nitrophenyl) methyl] ester pretreated human K562 cells after 72 hrs by MTS assay; assay type: functional

SMILES | GI50 (Caco-2) | GI50 (HT-29) | GI50 (K562 [1]) | GI50 (MCF7) | other results
OC[C@H]1O[C@@H](n2cnc3c(NC4CCCC4)nc(Cl)nc32)[C@H](O)[C@@H]1O | > 250 µM | > 250 µM | > 250 µM | > 250 µM | –
OC[C@H]1O[C@@H](n2cnc3c(NCc4cccs4)ncnc32)[C@H](O)[C@@H]1O | 3.3 µM | 53.4 µM | 3.1 µM | 51.5 µM | Ki (Adenosine receptor A3): 0.06 µM
C[C@@]1(O)[C@@H](CO)O[C@@H](n2cnc3c(Nc4ccccc4)ncnc32)[C@@H]1O | 246 µM | 137 µM | 98 µM | 207 µM | –
C[C@@]1(O)[C@@H](CO)O[C@@H](n2cnc3c(NCc4ccccc4)ncnc32)[C@@H]1O | > 250 µM | > 250 µM | > 250 µM | > 250 µM | –
C[C@@]1(O)[C@@H](CO)O[C@@H](n2cnc3c(Nc4cc[nH]n4)ncnc32)[C@@H]1O | > 250 µM | > 250 µM | > 250 µM | > 250 µM | –
C[C@@]1(O)[C@@H](CO)O[C@@H](n2cnc3c(NCc4cccs4)ncnc32)[C@@H]1O | > 250 µM | > 250 µM | > 250 µM | > 250 µM | –
C[C@@]1(O)[C@@H](CO)O[C@@H](n2cnc3c(NCc4ccco4)ncnc32)[C@@H]1O | > 250 µM | > 250 µM | > 250 µM | > 250 µM | –
C[C@@]1(O)[C@H](O)[C@@H](CO)O[C@H]1n1cnc2c(N)ncnc21 | > 100 µM | > 100 µM | 16 µM | > 100 µM | –
OC[C@H]1O[C@@H](n2cnc3c(N[C@@H]4C[C@@H]5CC[C@@H]4C5)ncnc32)[C@H](O)[C@@H]1O (racemic) | > 250 µM | > 250 µM | 116 µM | > 250 µM | –
Nc1ccn([C@@H]2O[C@H](CO)[C@@H](O)C2(F)F)c(=O)n1 [GEMCITABINE] | 0.18 µM | 0.03 µM | 0.32 µM | 0.01 µM | Activity (HL-60 [5]): 13.9%; Activity (HL-60 [6]): 6.1%
OC[C@H]1O[C@@H](n2cnc3c(NCc4ccco4)ncnc32)[C@H](O)[C@@H]1O [KINETIN RIBOSIDE] | 45.6 µM | 60.2 µM | 3.3 µM | 45.6 µM | Ki (Adenosine receptor A3): 0.022 µM
OC[C@H]1O[C@@H](n2cnc3c(NCc4ccccc4)ncnc32)[C@H](O)[C@@H]1O [N6-BENZYLADENOSINE] | 7.4 µM | 22.3 µM | 4.6 µM | 61 µM | Ki (Adenosine receptor A3): 0.0413 µM; GI50 (K562 [7]): 2.92 µM; GI50 (K562 [8]): 4.17 µM; GI50 (K562 [9]): 3.91 µM; GI50 (K562 [10]): 2.92 µM
OC[C@H]1O[C@@H](n2cnc3c(Nc4ccccc4)ncnc32)[C@H](O)[C@@H]1O [N6-PHENYLADENOSINE] | > 250 µM | > 250 µM | > 250 µM | > 250 µM | –

More lines, main results first:

GI50 (Caco-2) | GI50 (HT-29) | GI50 (K562 [1]) | GI50 (MCF7) | SMILES | other results
> 250 µM | > 250 µM | > 250 µM | > 250 µM | OC[C@H]1O[C@@H](n2cnc3c(NC4CCCCC4)ncnc32)[C@H](O)[C@@H]1O | –
> 250 µM | 106 µM | 83 µM | 200 µM | C[C@@]1(O)[C@@H](CO)O[C@@H](n2cnc3c(NC4CCCCCC4)ncnc32)[C@@H]1O | –
23.2 µM | 26.1 µM | 9.4 µM | 22.4 µM | C[C@@]1(O)[C@@H](CO)O[C@@H](n2cnc3c(N)ncnc32)[C@@H]1O | –
> 250 µM | > 250 µM | 73 µM | > 250 µM | C[C@@]1(O)[C@@H](CO)O[C@@H](n2cnc3c(NC4CC4)ncnc32)[C@@H]1O | –
> 250 µM | > 250 µM | 246 µM | > 250 µM | C[C@@]1(O)[C@@H](CO)O[C@@H](n2cnc3c(NC4CCC4)ncnc32)[C@@H]1O | –
> 250 µM | > 250 µM | 145 µM | > 250 µM | C[C@@]1(O)[C@@H](CO)O[C@@H](n2cnc3c(NC4CCCC4)ncnc32)[C@@H]1O | –
> 250 µM | > 250 µM | > 250 µM | > 250 µM | C[C@@]1(O)[C@@H](CO)O[C@@H](n2cnc3c(NC4CCCC4)nc(Cl)nc32)[C@@H]1O | –
223 µM | > 250 µM | 50 µM | > 250 µM | C[C@@]1(O)[C@@H](CO)O[C@@H](n2cnc3c(NC4CCCCC4)ncnc32)[C@@H]1O | –
56 µM | 65.8 µM | 32.5 µM | 56 µM | C[C@@]1(O)[C@@H](CO)O[C@@H](n2cnc3c(N[C@@H]4C[C@@H]5CC[C@@H]4C5)ncnc32)[C@@H]1O (racemic) | Activity (HL-60 [2]): 28%; Activity (HL-60 [3]): 10%; Activity (HL-60 [4]): 65%
> 250 µM | > 250 µM | > 250 µM | > 250 µM | OC[C@H]1O[C@@H](n2cnc3c(NC4CCCC4)ncnc32)[C@H](O)[C@@H]1O [N6-CYCLOPENTYLADENOSINE] | –
